In the library only some 1.9% were active in any assay of this set; here they are far more common.
NPY-Y2 PAM-ag: potentiators or agonists of human neuropeptide Y receptor Y2; P49146; cells expressing NPY-Y2, potentiator/agonist read-out; activation, % at 3.6 µM; 220,000 compounds, 0.45% hits; AID 1359; in the data active = activation above about 27%;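 also: cells stimulated with NPY near EC25 plus isoproterenol at EC100; 0% = vehicle plus submaximal agonist and 100% = vehicle plus saturating agonist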
NPY-Y1 antag: NPY-Y1 (human) receptor antagonism; P25929; HEK293-CNG Y1 cells, membrane potential fluorescence; NPY at EC95, then isoproterenol; inhibition, % at 3.6 µM; 200,000 compounds, 1% hits;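 active = inhibition above the campaign mean inhibition of all tested compounds plus 3 SD, cut at about 20% in these data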;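 also: 0% = DMSO wells given NPY plus isoproterenol and 100% = isoproterenol alone without NPY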
Target sequence (P25929 whole entry, looked up): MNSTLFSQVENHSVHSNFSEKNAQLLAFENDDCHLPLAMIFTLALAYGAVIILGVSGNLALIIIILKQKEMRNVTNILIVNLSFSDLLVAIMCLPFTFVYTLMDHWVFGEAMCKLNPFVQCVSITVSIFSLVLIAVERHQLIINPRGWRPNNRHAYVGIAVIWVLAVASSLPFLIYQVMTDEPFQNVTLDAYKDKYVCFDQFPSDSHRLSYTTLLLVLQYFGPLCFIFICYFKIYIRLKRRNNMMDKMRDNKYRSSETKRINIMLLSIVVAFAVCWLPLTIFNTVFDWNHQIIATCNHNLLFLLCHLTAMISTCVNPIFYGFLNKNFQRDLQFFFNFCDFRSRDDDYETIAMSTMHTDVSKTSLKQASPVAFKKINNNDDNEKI
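material = HEK293 cells with Y1 receptor plus CNG channel | also added = NPY 25 nM then isoproterenol 1 µM plus Ro 20-1724 25 µM | schedule = dye 3 h, compound 60 min room temperature, stimulation 45 min | measured by = membrane potential fluorescence | benchmarks = high control isoproterenol alone, low control NPY with isoproterenol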
NPY1 pot ag: human NPY-Y1 potentiation or agonism, primary screen. NPY-Y1 expressing cells, potentiator/agonist activation. P25929. 220,000 compounds, 0.37% hits. activation, % at 3.6 µM; in the data active = activation above about 33%, passing the limit was not always enough;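 also: cells stimulated with NPY at EC10 then isoproterenol at EC100; 0% = low agonist plus stimulus and 100% = saturating agonist plus stimulus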
NPY-Y2 antag: blocks the human neuropeptide Y Y2 receptor | 140,000 compounds, 0.99% hits | P49146 | NPY-Y2 expressing cells, antagonist mode | inhibition, % at 2.7 µM; in the data active = inhibition above about 17%;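 also: 0% = vehicle with agonist challenge and 100% = reference antagonist with challenge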
NPY1 antag ctr: antagonizes human NPY-Y1, counter-screen to NPY-Y2 antagonists. AID 1256. cell-based NPY-Y1 antagonism counterscreen. shares compounds with NPY-Y2 antag. inhibition, % at 3.6 µM. 710 compounds, 19% hits; in the data active = inhibition above about 20%;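 also: cells challenged with NPY then isoproterenol with cAMP sensed through a CNG channel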
NPY-Y2 ant conf: human NPY-Y2 antagonism, confirmation. inhibition, % at 2.8 µM. shares compounds with NPY-Y2 antag. 710 compounds, 32% hits. HEK293 NPY-Y2 CNG channel, membrane potential fluorescence;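 active = mean inhibition of triplicate wells above the hit cutoff set in the primary screen, cut at about 17% in these data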;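 also: 0% = DMSO with NPY challenge and 100% = BIIE0246 high control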
* marks the source's active call; other numbers are inactive results; nt = no result given.

SMILES | NPY-Y2 PAM-ag | NPY-Y1 antag | NPY1 pot ag | NPY-Y2 antag | NPY1 antag ctr | NPY-Y2 ant conf
COc1ccc2cc(C3OCCO3)c(Cl)nc2c1 | 0 | -1 | -3 | nt | nt | nt
NNC(=O)CCN(Cc1ccco1)S(=O)(=O)c1ccc(Cl)cc1 | -7 | nt | -11 | nt | nt | nt
C(#Cc1ccccc1)C[N+]1(CC#Cc2cccc3ccccc23)CCCC1 | 1 | 19 | -19 | 18* | 6 | 11
Cc1ccccc1CCNC(=O)C1CCN(S(=O)(=O)c2ccc(-n3cnnn3)cc2)CC1 | 0 | -1 | 13 | 0 | nt | nt
C=CCNCc1cccn1-c1sc2c(c1C#N)CCCC2 | 4 | 9 | 8 | 18* | 8 | 11
Cc1cccc(OCCCOc2cccc3cccnc23)c1C | -21 | 10 | -11 | 21* | 7 | 10
CCC1Oc2ccc(C)cc2N(CC(=O)NCCC2=CCCCC2)C1=O (stereo not given) | 5 | 8 | 5 | 19* | 14 | 12
CCCn1nnc(NC(=O)C(C)Oc2ccc(Cl)cc2Cl)n1 (stereo not given) | -26 | 4 | 9 | 1 | nt | nt
CC(C)COC(=O)c1cccc2c1-c1ccccc1/C2=N\O | -8 | 13 | -42 | 22* | 17 | 39*
O=c1c2ccccc2nc(-c2ccccc2)n1CCN1CCOCC1 | 19 | 0 | 3 | -1 | nt | nt
N#Cc1nc(COc2ccc(Cl)cc2Cl)oc1N1CCN(c2ccccc2)CC1 | -16 | 13 | -14 | 17* | 29* | 21*
Cc1nnc(SC(C)C(=O)Nc2c(C)n(C)n(-c3ccccc3)c2=O)n1N (stereo not given) | 0 | 1 | -10 | nt | nt | nt
C/C(CC1CC(COCC(C)C)OC1=O)=N\NC(N)=S (stereo not given) | -10 | 3 | -14 | 27* | 2 | 1
O=C(CN1CCN(c2cccc(C(F)(F)F)c2)CC1)Nc1cccc(C(F)(F)F)c1 | -11 | 5 | -54 | 17* | 24* | 22*
C/C(=N/NS(C)(=O)=O)c1ccc2ccccc2c1 | -3 | 1 | -10 | 17* | 8 | 5
CN(C)S(=O)(=O)c1ccc(Cl)c(NC(=O)CN2CCN(Cc3ccc4c(c3)OCO4)CC2)c1 | 1 | nt | -18 | nt | nt | nt
C/C(=N\NC(=O)c1cc(-c2ccncc2)nc2ccccc12)c1ccc(OC(F)F)cc1 | -17 | -4 | -30 | nt | nt | nt
COc1ccc(Nc2nc(N3CCCC3)c3ccccc3n2)cc1 | 4 | 14 | -24 | 32* | 24* | 34*
CC1CC(N(C(=O)c2ccccc2Cl)c2ccccc2)c2ccccc2N1 (stereo not given) | -13 | 8 | 3 | 18* | 62* | 72*
CCCc1nnc2n1N=C(c1ccc(OC)c(OC)c1)CS2 | -6 | -1 | -25 | 19* | 6 | 8
CCC(CC)C(=O)NN(C(=O)c1ccncc1)C1CC(=O)N(c2ccccc2)C1=O (stereo not given) | 6 | nt | -2 | nt | nt | nt
CCCCCc1c(O)nc(SCCN2CCOCC2)[nH]c1=O | -1 | 3 | 5 | nt | nt | nt
CCN(CC)S(=O)(=O)c1cc(NC(=O)CSc2nccn2C)ccc1C | 9 | -4 | 10 | nt | nt | nt
Cc1nn(Cc2ccccc2)c(Cl)c1C(=O)OCc1nnc(-c2ccc(Cl)cc2)o1 | -4 | 8 | -53 | 19* | 11 | 7
CCCOc1ccc(Br)cc1/C=N/O | -3 | 17 | -49 | 18* | 21* | 9
SMILES | NPY-Y2 PAM-ag | NPY-Y1 antag | NPY1 pot ag | NPY-Y2 antag | NPY1 antag ctr | NPY-Y2 ant conf
O=C(COC(=O)c1cccc(Cl)c1)Nc1cc(Cl)ccc1Oc1ccccc1 | -1 | 14 | -10 | 19* | 14 | 12
O=C(O)CCNS(=O)(=O)c1ccc2c(c1)Cc1ccccc1-2 | -30 | 5 | -19 | 27* | 8 | 10
CCCCC1CCC(/C(N)=N/O)CC1 (stereo not given) | -11 | 1 | -10 | 4 | nt | nt
Cc1ccc(S(=O)(=O)N2CCN(CC(=O)N/N=C\c3ccc(O)c(O)c3)CC2)cc1 | -3 | nt | -29 | nt | nt | nt
COc1ccc(Cn2c(-c3ccc(OC)cc3)nc3ccccc32)cc1 | -13 | 8 | -8 | 21* | 12 | 6
CSc1cccc(CN2CCN(CCC(C)C)C(CCO)C2)c1 (stereo not given) | -7 | 11 | -13 | nt | nt | nt
COC(=O)c1ccccc1NC(=O)Cn1c(-c2nonc2N)nc2ccccc21 | -13 | 20 | -43 | 39* | 19 | 24*
COc1cc2c(cc1NC(=O)C(c1ccccc1)c1ccccc1)CCCC2 | -12 | 10 | 12 | 20* | 18 | 14
O=C(NCc1ccc2c(c1)OCO2)c1cc(-c2ccccc2Cl)on1 | -55 | 12 | -14 | 22* | 18 | 13
CCNc1nc(SCC(=O)OC)nc(N(C)C)n1 | 6 | 5 | 1 | nt | nt | nt
Cc1cc(C(=O)NNc2c(Cl)cccc2Cl)n(C(C)(C)C)n1 | -3 | nt | 17 | nt | nt | nt
C/C(=N\OC(=O)c1ccc(OC(C)C)cc1)c1ccc(C)c(C)c1 | 1 | 13 | -42 | 22* | 15 | 30*
CCN(CC)C(=O)CSc1nc(-c2ccc(C)cc2)nc2c1COC(C)(C)C2 | 6 | 7 | 2 | 20* | 5 | 4
CCOC(=O)Cn1c(S(=O)(=O)Cc2ccccc2Cl)nc(-c2ccccc2)c1-c1ccccc1 | -22 | 12 | -21 | 24* | 12 | 9
COc1ccc(CNC(=O)C2=C(C)C(=O)OC23CCC(C)CC3)cc1 (stereo not given) | -12 | 0 | -3 | -3 | nt | nt
O=C(Nc1ccc(Cl)c(Cl)c1)c1csc(-c2ccccc2)n1 | 4 | 8 | -6 | 3 | nt | nt
COc1ccccc1Nc1nc2nonc2nc1N1CCCCC1C (stereo not given) | 1 | 6 | -10 | 19* | 17 | 9
CC(C)N(C(=O)COC(=O)CNC(=O)c1ccc(Br)cc1)c1ccccc1 | 7 | -1 | -21 | 1 | nt | nt
Cc1ccc(Oc2nc(CN3CCOCC3)nc3sc4c(c23)CCC(C)C4)cc1 (stereo not given) | 1 | 9 | -32 | 22* | 29* | 30*
CCC(C)NS(=O)(=O)c1ccc(NC(=O)C(Sc2ccccc2)c2ccccc2)cc1 (stereo not given) | 11 | -2 | 26 | -4 | nt | nt
O=C(COC(=O)CSc1cccc2cccc(Cl)c12)Nc1ncc(C(F)(F)F)cc1Cl | -21 | 2 | -44 | 14 | nt | nt
CCC(C)(C)n1nnnc1C(c1ccccc1)N1CCN(C2CCCC2)CC1 (stereo not given) | 8 | 8 | -19 | 20* | 5 | 12
COc1ccc(/C=N/Nc2snc(SC)c2C#N)cc1OC | 8 | -3 | 24 | -2 | nt | nt
O=C(C(Sc1ccccc1)c1ccccc1)N1CCN(c2ccccc2)CC1 (stereo not given) | 0 | 12 | -3 | 19* | 16 | 9
Cc1ccc(S(=O)(=O)NC(=O)CSc2nc3ccccc3s2)cc1 | -25 | 13 | -21 | 20* | 12 | 14
S=C(NCCc1ccccc1)N/N=C/c1ccccc1Cl | -23 | 10 | -57 | 43* | 18 | 18*
O=C(CCCc1cccs1)N1CCN(S(=O)(=O)c2ccccc2Br)CC1 | -7 | 2 | -15 | 4 | nt | nt
CC[n+]1c(/C=C(\C)Nc2ccccc2)sc2ccccc21 | -1 | 7 | -18 | 23* | 10 | 15
CCc1nc(N2CCCCC2)c2oc3ccccc3c2n1 | -31 | 8 | -30 | 14 | nt | nt
CCOC(=O)C1CCN(C(=O)Nc2ccc(OC(F)(F)F)cc2)CC1 | -5 | nt | 15 | nt | nt | nt
